From ChEMBL document CHEMBL3351523 (Bioorg Med Chem, 2014)

System: not listed separately
Assay: Cytotoxicity against mock-infected BHK21 cells after 48 to 96 hrs by MTT assay
Format: functional
Conditions: Mesocricetus auratus, BHK-21
Procedure, shortened: (§1)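 Mock-infected MDBK (6 × 10^5 cells/mL; MEM-E, 10% horse serum, 1 mM pyruvate) or BHK (1 × 10^6 cells/mL; MEM-E, 10% FBS) cells were incubated at 37 °C, 5% CO2 with serial dilutions from 100 µM, 1:5. Viability by MTT after 48–96 h. CC50 from linear regression against untreated controls.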

Question: With `CC(=O)Nc1ccc(Cc2nc3ccccc3[nH]2)cc1` as the compound, how does the CC50 read?
Answer: > 100 µM

Question: Which CC50 does the source give for `COc1ccc2c(c1)nnn1c3cc(Cl)c(Cl)cc3nc21` here?
Answer: > 100 µM

Question: Which CC50 does the source give for `FC(F)(F)c1ccc2c(c1)nc(Cc1ccc(Cl)c(Cl)c1)n2C[C@@H]1CCCN2CCCC[C@H]12` here?
Answer: > 100 µM

Question: With `COc1ccc(Cc2nc3cc(C(F)(F)F)ccc3n2C[C@@H]2CCCN3CCCC[C@H]23)cc1` as the compound, how does the CC50 read?
Answer: > 100 µM

System: not listed separately
Assay: Cytotoxicity against mock-infected african green monkey Vero 76 cells after 48 to 96 hrs by MTT assay
Format: cell-based
Conditions: chlorocebus sabaeus, mock-infected Vero 76 cells

Question: With `CC(=O)Nc1ccc(Cc2nc3ccccc3[nH]2)cc1` as the compound, how does the CC50 read?
Answer: > 100 µM

Question: With `COc1ccc2c(c1)nnn1c3cc(Cl)c(Cl)cc3nc21` as the compound, how does the CC50 read?
Answer: > 100 µM

Question: With `FC(F)(F)c1ccc2c(c1)nc(Cc1ccc(Cl)c(Cl)c1)n2C[C@@H]1CCCN2CCCC[C@H]12` as the compound, how does the CC50 read?
Answer: > 100 µM

Question: Which CC50 does the source give for `COc1ccc(Cc2nc3cc(C(F)(F)F)ccc3n2C[C@@H]2CCCN3CCCC[C@H]23)cc1` here?
Answer: 89 µM

System: Vesicular stomatitis virus
Assay: Antiviral activity against Vesicular stomatitis virus infected in african green monkey Vero 76 cells assessed as reduction in plaque number after 2 days by plaque reduction assay
Format: functional, organism-based
Conditions: 48 h

Question: For `CC(=O)Nc1ccc(Cc2nc3ccccc3[nH]2)cc1`, which EC50 is on record?
Answer: > 100 µM

Question: For `COc1ccc2c(c1)nnn1c3cc(Cl)c(Cl)cc3nc21`, which EC50 is on record?
Answer: > 100 µM

Question: For `FC(F)(F)c1ccc2c(c1)nc(Cc1ccc(Cl)c(Cl)c1)n2C[C@@H]1CCCN2CCCC[C@H]12`, which EC50 is on record?
Answer: > 100 µM

Question: For `COc1ccc(Cc2nc3cc(C(F)(F)F)ccc3n2C[C@@H]2CCCN3CCCC[C@H]23)cc1`, which EC50 is on record?
Answer: > 100 µM

System: Poliovirus 1
Assay: Antiviral activity against Poliovirus type 1 Sabin strain infected in african green monkey Vero 76 cells assessed as reduction in plaque number after 2 days by plaque reduction assay
Format: functional, organism-based
Conditions: Enterovirus C, 48 h

Question: For `CC(=O)Nc1ccc(Cc2nc3ccccc3[nH]2)cc1`, which EC50 is on record?
Answer: > 100 µM

Question: Which EC50 does the source give for `COc1ccc2c(c1)nnn1c3cc(Cl)c(Cl)cc3nc21` here?
Answer: > 100 µM

Question: For `FC(F)(F)c1ccc2c(c1)nc(Cc1ccc(Cl)c(Cl)c1)n2C[C@@H]1CCCN2CCCC[C@H]12`, which EC50 is on record?
Answer: > 100 µM

Question: With `COc1ccc(Cc2nc3cc(C(F)(F)F)ccc3n2C[C@@H]2CCCN3CCCC[C@H]23)cc1` as the compound, how does the EC50 read?
Answer: > 100 µM

System: Respiratory syncytial virus
Assay: Antiviral activity against Respiratory syncytial virus infected in african green monkey Vero 76 cells assessed as reduction in plaque number after 5 days by plaque reduction assay
Format: functional, organism-based
Conditions: human respiratory syncytial virus, 120 h

Question: Which EC50 does the source give for `CC(=O)Nc1ccc(Cc2nc3ccccc3[nH]2)cc1` here?
Answer: > 100 µM

Question: With `COc1ccc2c(c1)nnn1c3cc(Cl)c(Cl)cc3nc21` as the compound, how does the EC50 read?
Answer: > 100 µM

Question: For `FC(F)(F)c1ccc2c(c1)nc(Cc1ccc(Cl)c(Cl)c1)n2C[C@@H]1CCCN2CCCC[C@H]12`, which EC50 is on record?
Answer: > 100 µM

Question: Which EC50 does the source give for `COc1ccc(Cc2nc3cc(C(F)(F)F)ccc3n2C[C@@H]2CCCN3CCCC[C@H]23)cc1` here?
Answer: > 100 µM

System: Bovine viral diarrhea virus 1
Assay: Antiviral activity against Bovine viral diarrhea virus infected in MDBK cells assessed as inhibition of virus-induced cytopathogenicity after 3 to 4 days by MTT assay
Format: functional, organism-based
Conditions: Bovine viral diarrhea virus isolates and strains

Question: For `CC(=O)Nc1ccc(Cc2nc3ccccc3[nH]2)cc1`, which EC50 is on record?
Answer: > 100 µM

Question: With `COc1ccc2c(c1)nnn1c3cc(Cl)c(Cl)cc3nc21` as the compound, how does the EC50 read?
Answer: > 100 µM

Question: Which EC50 does the source give for `FC(F)(F)c1ccc2c(c1)nc(Cc1ccc(Cl)c(Cl)c1)n2C[C@@H]1CCCN2CCCC[C@H]12` here?
Answer: > 100 µM

Question: Which EC50 does the source give for `COc1ccc(Cc2nc3cc(C(F)(F)F)ccc3n2C[C@@H]2CCCN3CCCC[C@H]23)cc1` here?
Answer: > 100 µM

System: Reovirus sp.
Assay: Antiviral activity against Reovirus type-1 infected in BHK21 cells assessed as inhibition of virus-induced cytopathogenicity after 3 to 4 days by MTT assay
Format: functional, organism-based
Conditions: BHK-21

Question: With `CC(=O)Nc1ccc(Cc2nc3ccccc3[nH]2)cc1` as the compound, how does the EC50 read?
Answer: > 100 µM

Question: With `COc1ccc2c(c1)nnn1c3cc(Cl)c(Cl)cc3nc21` as the compound, how does the EC50 read?
Answer: > 100 µM

Question: For `FC(F)(F)c1ccc2c(c1)nc(Cc1ccc(Cl)c(Cl)c1)n2C[C@@H]1CCCN2CCCC[C@H]12`, which EC50 is on record?
Answer: > 100 µM

Question: For `COc1ccc(Cc2nc3cc(C(F)(F)F)ccc3n2C[C@@H]2CCCN3CCCC[C@H]23)cc1`, which EC50 is on record?
Answer: > 100 µM

System: Human alphaherpesvirus 1
Assay: Antiviral activity against HSV1 infected in african green monkey Vero 76 cells assessed as reduction in plaque number after 3 days by plaque reduction assay
Format: functional, organism-based
Conditions: Human alphaherpesvirus 1, Vero, 72 h

Question: For `CC(=O)Nc1ccc(Cc2nc3ccccc3[nH]2)cc1`, which EC50 is on record?
Answer: > 100 µM

Question: Which EC50 does the source give for `COc1ccc2c(c1)nnn1c3cc(Cl)c(Cl)cc3nc21` here?
Answer: > 100 µM

Question: Which EC50 does the source give for `FC(F)(F)c1ccc2c(c1)nc(Cc1ccc(Cl)c(Cl)c1)n2C[C@@H]1CCCN2CCCC[C@H]12` here?
Answer: > 100 µM

Question: For `COc1ccc(Cc2nc3cc(C(F)(F)F)ccc3n2C[C@@H]2CCCN3CCCC[C@H]23)cc1`, which EC50 is on record?
Answer: > 100 µM

System: not listed separately
Assay: Cytotoxicity against mock-infected human MT4 cells after 96 hrs by MTT assay
Format: cell-based
Conditions: not given
Procedure, shortened: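 Exponentially growing MT-4 cells were seeded at 1 × 10^5 cells/mL in RPMI-1640 with 10% FBS and held at 37 °C, 5% CO2 with serial compound dilutions. Viability was read by MTT after 96 h. CC50 from linear regression against untreated controls.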

Question: Which CC50 at 96 h does the source give for `CC(=O)Nc1ccc(Cc2nc3ccccc3[nH]2)cc1` here?
Answer: > 100 µM

Question: For `COc1ccc2c(c1)nnn1c3cc(Cl)c(Cl)cc3nc21`, which CC50 at 96 h is on record?
Answer: > 100 µM

Question: For `FC(F)(F)c1ccc2c(c1)nc(Cc1ccc(Cl)c(Cl)c1)n2C[C@@H]1CCCN2CCCC[C@H]12`, which CC50 at 96 h is on record?
Answer: > 100 µM

Question: Which CC50 at 96 h does the source give for `COc1ccc(Cc2nc3cc(C(F)(F)F)ccc3n2C[C@@H]2CCCN3CCCC[C@H]23)cc1` here?
Answer: 77 µM

System: Coxsackievirus B5
Assay: Antiviral activity against Coxsackievirus B5 infected in african green monkey Vero 76 cells assessed as reduction in plaque number after 3 days by plaque reduction assay
Format: functional, organism-based
Conditions: Enterovirus B, 72 h

Question: With `CC(=O)Nc1ccc(Cc2nc3ccccc3[nH]2)cc1` as the compound, how does the EC50 read?
Answer: > 100 µM

Question: With `COc1ccc2c(c1)nnn1c3cc(Cl)c(Cl)cc3nc21` as the compound, how does the EC50 read?
Answer: > 100 µM

Question: Which EC50 does the source give for `FC(F)(F)c1ccc2c(c1)nc(Cc1ccc(Cl)c(Cl)c1)n2C[C@@H]1CCCN2CCCC[C@H]12` here?
Answer: > 100 µM

Question: Which EC50 does the source give for `COc1ccc(Cc2nc3cc(C(F)(F)F)ccc3n2C[C@@H]2CCCN3CCCC[C@H]23)cc1` here?
Answer: > 100 µM

System: Vaccinia virus
Assay: Antiviral activity against Vaccinia Virus infected in african green monkey Vero 76 cells assessed as reduction in plaque number after 3 days by plaque reduction assay
Format: functional, organism-based
Conditions: Orthopoxvirus vaccinia, 72 h

Question: For `CC(=O)Nc1ccc(Cc2nc3ccccc3[nH]2)cc1`, which EC50 is on record?
Answer: > 100 µM

Question: For `COc1ccc2c(c1)nnn1c3cc(Cl)c(Cl)cc3nc21`, which EC50 is on record?
Answer: > 100 µM

Question: For `FC(F)(F)c1ccc2c(c1)nc(Cc1ccc(Cl)c(Cl)c1)n2C[C@@H]1CCCN2CCCC[C@H]12`, which EC50 is on record?
Answer: > 100 µM

Question: With `COc1ccc(Cc2nc3cc(C(F)(F)F)ccc3n2C[C@@H]2CCCN3CCCC[C@H]23)cc1` as the compound, how does the EC50 read?
Answer: > 100 µM

System: not listed separately
Assay: Cytotoxicity against mock-infected MDBK cells after 48 to 96 hrs by MTT assay
Format: cell-based, Bos taurus
Conditions: cattle
Procedure, shortened: as §1

Question: With `CC(=O)Nc1ccc(Cc2nc3ccccc3[nH]2)cc1` as the compound, how does the CC50 read?
Answer: > 100 µM

Question: Which CC50 does the source give for `COc1ccc2c(c1)nnn1c3cc(Cl)c(Cl)cc3nc21` here?
Answer: > 100 µM

Question: For `FC(F)(F)c1ccc2c(c1)nc(Cc1ccc(Cl)c(Cl)c1)n2C[C@@H]1CCCN2CCCC[C@H]12`, which CC50 is on record?
Answer: 37 µM

Question: With `COc1ccc(Cc2nc3cc(C(F)(F)F)ccc3n2C[C@@H]2CCCN3CCCC[C@H]23)cc1` as the compound, how does the CC50 read?
Answer: > 100 µM

System: Yellow fever virus
Assay: Antiviral activity against Yellow fever virus infected in BHK21 cells assessed as inhibition of virus-induced cytopathogenicity after 3 to 4 days by MTT assay
Format: functional, organism-based
Conditions: BHK-21

Question: Which EC50 does the source give for `CC(=O)Nc1ccc(Cc2nc3ccccc3[nH]2)cc1` here?
Answer: > 100 µM

Question: For `COc1ccc2c(c1)nnn1c3cc(Cl)c(Cl)cc3nc21`, which EC50 is on record?
Answer: > 100 µM

Question: For `FC(F)(F)c1ccc2c(c1)nc(Cc1ccc(Cl)c(Cl)c1)n2C[C@@H]1CCCN2CCCC[C@H]12`, which EC50 is on record?
Answer: > 100 µM

Question: For `COc1ccc(Cc2nc3cc(C(F)(F)F)ccc3n2C[C@@H]2CCCN3CCCC[C@H]23)cc1`, which EC50 is on record?
Answer: > 100 µM

System: Human immunodeficiency virus 1
Assay: Antiviral activity against HIV1 infected in human MT4 cells assessed as inhibition of virus-induced cytopathogenicity after 4 days by MTT assay
Format: functional, organism-based
Conditions: Human immunodeficiency virus 1, MT4, 96 h
Procedure, shortened: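 MT-4 cells (1 × 10^4/well in RPMI) were infected acutely with HIV-1 IIIB, 100 CCID50 (m.o.i. 0.01), with serial dilutions from 100 µM, 1:5. After 4 days at 37 °C, protection from virus-induced cytopathogenicity was read by MTT. EC50 came from linear regression against untreated controls.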

Question: With `CC(=O)Nc1ccc(Cc2nc3ccccc3[nH]2)cc1` as the compound, how does the EC50 read?
Answer: > 100 µM

Question: Which EC50 does the source give for `COc1ccc2c(c1)nnn1c3cc(Cl)c(Cl)cc3nc21` here?
Answer: > 100 µM

Question: Which EC50 does the source give for `FC(F)(F)c1ccc2c(c1)nc(Cc1ccc(Cl)c(Cl)c1)n2C[C@@H]1CCCN2CCCC[C@H]12` here?
Answer: > 100 µM

Question: For `COc1ccc(Cc2nc3cc(C(F)(F)F)ccc3n2C[C@@H]2CCCN3CCCC[C@H]23)cc1`, which EC50 is on record?
Answer: > 100 µM
